From ChEMBL document CHEMBL1144339, “Synthesis and activity of oleanolic acid derivatives, a novel class of inhibitors of osteoclast formation” (2005) come the findings set out here.

The structures appear in SMILES notation.

For this experiment, the system named is Osteoclast-like. The experiment can be described thus: Percent inhibition of tartrate resistant acid phosphatase positive osteoclast like multinucleated cells formation by 1-alpha, 25-dihydroxy vitamin D3 in mouse bone marrow cells. Also on record: concentration or dose not given beside the values. Type of experiment: functional. The method, boiled down: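 Run as a co-culture assay. Formation of osteoclast-like multinucleated cells was induced with 1α,25-dihydroxy vitamin D₃.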
In turn, `CCC(C)C(NC(=O)[C@]12CCC(C)(C)C[C@H]1C1=CC[C@@H]3[C@@]4(C)CC[C@H](O)C(C)(C)C4CC[C@@]3(C)[C@]1(C)CC2)C(=O)O` (stereo partly specified) yielded an Inhibition of 53.5%.

`CC(C)C(NC(=O)[C@]12CCC(C)(C)C[C@H]1C1=CC[C@@H]3[C@@]4(C)CC[C@H](O)C(C)(C)C4CC[C@@]3(C)[C@]1(C)CC2)C(=O)O` (stereo partly specified) came in with an Inhibition of 41.3%.

`CC(NC(=O)[C@]12CCC(C)(C)C[C@H]1C1=CC[C@@H]3[C@@]4(C)CC[C@H](O)C(C)(C)C4CC[C@@]3(C)[C@]1(C)CC2)C(=O)O` (stereo partly specified) displayed an Inhibition of 87.8%.

Compound `CC1(C)CC[C@]2(C(=O)O)CC[C@]3(C)C(=CC[C@@H]4[C@@]5(C)CC[C@H](O)C(C)(C)C5CC[C@]43C)[C@@H]2C1` (stereo partly specified) had an Inhibition of 27.6%.

Regarding `CC1(C)CC[C@]2(C(=O)N3CCCC3C(=O)O)CC[C@]3(C)C(=CC[C@@H]4[C@@]5(C)CC[C@H](O)C(C)(C)C5CC[C@]43C)[C@@H]2C1` (stereo partly specified), the Inhibition came to 21%.

Regarding `CC1(C)CC[C@]2(C(=O)N3CCCC3C(=O)O)CC[C@]3(C)C(=CC(=O)[C@@H]4[C@@]5(C)CC[C@H](O)C(C)(C)C5CC[C@]43C)[C@@H]2C1` (stereo partly specified), the Inhibition is given as 40.3%.

In turn, `CC1(C)CC[C@]2(C(=O)NC(Cc3ccccc3)C(=O)O)CC[C@]3(C)C(=CC[C@@H]4[C@@]5(C)CC[C@H](O)C(C)(C)C5CC[C@]43C)[C@@H]2C1` (stereo partly specified) gave an Inhibition of 16.3%.

Compound `CC1(C)CC[C@]2(C(=O)O)CC[C@]3(C)C(=CC(=O)[C@@H]4[C@@]5(C)CC[C@H](O)C(C)(C)C5CC[C@]43C)[C@@H]2C1` (stereo partly specified) displayed an Inhibition of 38.5%.

Regarding `CC(C)C(NC(=O)[C@]12CCC(C)(C)C[C@H]1C1=CC(=O)[C@@H]3[C@@]4(C)CC[C@H](O)C(C)(C)C4CC[C@@]3(C)[C@]1(C)CC2)C(=O)O` (stereo partly specified), the Inhibition is on record as 59%.

For the compound `CCC(C)C(NC(=O)[C@]12CCC(C)(C)C[C@H]1C1=CC(=O)[C@@H]3[C@@]4(C)CC[C@H](O)C(C)(C)C4CC[C@@]3(C)[C@]1(C)CC2)C(=O)O` (stereo partly specified), the Inhibition is on record as 62%.

On to `CC1(C)CC[C@]2(C(=O)NCC(=O)O)CC[C@]3(C)C(=CC(=O)[C@@H]4[C@@]5(C)CC[C@H](O)C(C)(C)C5CC[C@]43C)[C@@H]2C1` (stereo partly specified), for which the Inhibition amounted to 83.3%.

As to `CC1(C)CC[C@]2(C(=O)NC(Cc3ccccc3)C(=O)O)CC[C@]3(C)C(=CC(=O)[C@@H]4[C@@]5(C)CC[C@H](O)C(C)(C)C5CC[C@]43C)[C@@H]2C1` (stereo partly specified), the Inhibition amounted to 36.5%.

Compound `CC(C)CC(NC(=O)[C@]12CCC(C)(C)C[C@H]1C1=CC[C@@H]3[C@@]4(C)CC[C@H](O)C(C)(C)C4CC[C@@]3(C)[C@]1(C)CC2)C(=O)O` (stereo partly specified) showed an Inhibition of 51.2%.

On to `CC(NC(=O)[C@]12CCC(C)(C)C[C@H]1C1=CC(=O)[C@@H]3[C@@]4(C)CC[C@H](O)C(C)(C)C4CC[C@@]3(C)[C@]1(C)CC2)C(=O)O` (stereo partly specified), for which the Inhibition is recorded as 76.3%.

The compound `CC(C)CC(NC(=O)[C@]12CCC(C)(C)C[C@H]1C1=CC(=O)[C@@H]3[C@@]4(C)CC[C@H](O)C(C)(C)C4CC[C@@]3(C)[C@]1(C)CC2)C(=O)O` (stereo partly specified) returned an Inhibition of 69.5%.

As to `CC1(C)CC[C@]2(C(=O)NCC(=O)O)CC[C@]3(C)C(=CC[C@@H]4[C@@]5(C)CC[C@H](O)C(C)(C)[C@@H]5CC[C@]43C)[C@@H]2C1`, the Inhibition is reported as 61.5%.

In general, Inhibition refers to how much of the control response was suppressed.
